Molecular target: T1, B2 bradykinin receptor (Rattus norvegicus, UniProt P25023)
T1 sequence (P25023 whole entry): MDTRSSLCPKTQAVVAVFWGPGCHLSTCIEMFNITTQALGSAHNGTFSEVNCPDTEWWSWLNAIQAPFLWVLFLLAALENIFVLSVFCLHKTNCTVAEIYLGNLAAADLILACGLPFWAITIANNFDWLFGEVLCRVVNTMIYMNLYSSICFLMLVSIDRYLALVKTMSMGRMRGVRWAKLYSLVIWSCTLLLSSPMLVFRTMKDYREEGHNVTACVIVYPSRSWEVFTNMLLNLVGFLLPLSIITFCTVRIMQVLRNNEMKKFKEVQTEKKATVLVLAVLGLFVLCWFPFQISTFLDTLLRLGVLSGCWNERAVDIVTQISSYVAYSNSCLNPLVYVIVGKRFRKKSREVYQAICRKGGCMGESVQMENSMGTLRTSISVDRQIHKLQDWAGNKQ
Assay: In vitro Bradykinin receptor B2 antagonist activity by using rat uterus functional assay
Outline: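 Uterine horns from female Sprague-Dawley rats primed with stilbesterol (100 μg/kg) 18 h earlier. Tissue held at 1 g tension in De Jalon's solution, 31 °C, aerated. […] Potency by Arunlakshana-Schild analysis.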

Kd: 22.4 nM
Structure (SMILES): N=C(N)NCCCCC(=O)N1CCC[C@@H]1C(=O)N1C[C@@H](O)C[C@@H]1C(=O)NCC(=O)N[C@@H](Cc1cccs1)C(=O)N[C@@H](CO)C(=O)N1Cc2ccccc2C[C@@H]1C(=O)N(CC(=O)N[C@@H](CCCNC(=N)N)C(=O)O)C1CCCCC1

— BindingDB's records for doi:10.1021/jm950716i (Cortech, 1996)
